Rows were chosen to be rich in hits. Some 6.5% of all compounds tested hit in one or more screens of this group.
PostGolgi ctrl = growth inhibition of yeast control strain, primary screen, counter-screen for post-Golgi transport modulator project. AID 738, 2007. 98,000 compounds, 5% hits. inhibition, % at 10 µM. efflux-deficient yeast background strain, growth absorbance A615, 16 h
PostGolgi yeast = phenotypic screen on post-Golgi transport, primary screen. AID 739, 2007. inhibition, % at 10 µM. 98,000 compounds, 0.9% hits. post-Golgi transport phenotypic cell assay;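 also: yeast cells grown in 1536-well plates; yeast grown about 18 h at 30C before absorbance read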
PTK2B oligo ant = antagonists of Pyk2 self-association, primary screen, Q293 cells, FERM NanoBiT luminescence, HTS. Protein-tyrosine kinase 2-beta (Homo sapiens), Q14289. AID 1347419, 2020. z-score (the deposit names both 25 µM and 10 µM). 99,000 compounds, 0.83% hits. hits give low values;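 active = Z-score of -3 or lower, scaled per plate to the spread of control and sample wells; inactive = z-score above -3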;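 also: negative z-score means lost luminescence so less FERM oligomerization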
Target sequence (Q14289 whole entry, looked up): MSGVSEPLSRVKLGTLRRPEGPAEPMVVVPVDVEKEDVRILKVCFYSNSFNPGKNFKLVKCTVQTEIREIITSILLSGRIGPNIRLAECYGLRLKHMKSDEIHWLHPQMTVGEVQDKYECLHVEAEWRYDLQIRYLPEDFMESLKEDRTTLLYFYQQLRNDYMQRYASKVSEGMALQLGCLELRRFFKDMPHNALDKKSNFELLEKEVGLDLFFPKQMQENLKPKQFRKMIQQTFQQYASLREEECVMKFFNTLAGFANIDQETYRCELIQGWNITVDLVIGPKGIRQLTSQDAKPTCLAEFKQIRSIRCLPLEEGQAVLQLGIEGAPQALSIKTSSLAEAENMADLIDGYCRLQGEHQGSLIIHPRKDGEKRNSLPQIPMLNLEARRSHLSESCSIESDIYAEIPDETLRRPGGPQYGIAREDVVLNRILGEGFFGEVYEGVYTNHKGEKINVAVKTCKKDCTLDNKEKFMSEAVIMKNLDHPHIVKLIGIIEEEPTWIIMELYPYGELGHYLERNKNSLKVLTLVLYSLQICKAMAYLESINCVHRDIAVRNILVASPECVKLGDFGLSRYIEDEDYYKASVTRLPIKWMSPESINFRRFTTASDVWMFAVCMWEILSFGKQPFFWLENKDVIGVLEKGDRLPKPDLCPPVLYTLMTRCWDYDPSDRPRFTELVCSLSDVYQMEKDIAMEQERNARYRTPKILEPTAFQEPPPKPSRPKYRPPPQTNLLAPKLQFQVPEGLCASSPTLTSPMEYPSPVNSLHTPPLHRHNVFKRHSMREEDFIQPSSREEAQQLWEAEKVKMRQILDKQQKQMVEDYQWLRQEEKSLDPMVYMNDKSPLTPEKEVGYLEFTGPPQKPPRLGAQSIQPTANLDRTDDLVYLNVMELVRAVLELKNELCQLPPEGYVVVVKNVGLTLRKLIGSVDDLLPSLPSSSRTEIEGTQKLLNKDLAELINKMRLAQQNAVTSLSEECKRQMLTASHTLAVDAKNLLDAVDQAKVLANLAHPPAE
Ecoli WT expand = growth inhibitors of wild-type E. coli, primary screen, strain BW25113, expanded library, OD600 | 98,000 compounds, 0.15% hits | growth inhibition, % at 100 µM | AID 710, 2007 | OD600 absorbance;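 active = growth inhibition above about 50% at one test dose, limit read from the data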;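 also: growth measured after 20 h incubation at 37 °C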
Calb biofilm kill = clotrimazole potentiators killing Candida biofilms, primary screen, with clotrimazole, Alamar Blue | C. albicans biofilm + clotrimazole | inhibition, % at 6 µM | 85,000 compounds, 0.14% hits | AID 834, 2007;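 active = inhibition above 20%; inactive = inhibition below 20%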;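 also: preformed 24 hr biofilms exposed to compound for 48 hr; 0% = biofilm without compound and 100% = blank killed by clotrimazole plus chlorhexidine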
Ecoli tolC = growth inhibitors of E. coli tolC mutant, primary screen, strain BW25113 ΔtolC::kan, 384-well | 65,000 compounds, 2.2% hits | growth inhibition, % at 10 µM (by protocol) | AID 573, 2007 | OD615;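 active = growth inhibition at or above a cutoff equal to the mean over every tested compound plus 3 SD, cut at about 60% in these data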;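 also: growth measured after 20 h incubation at 37 °C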
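Signal: optical density read at 615 nm; Assay system: E. coli ΔtolC::kan strain BW25113; Times: 20 h incubation with compound, 37 °C; Dosing: 10 µM final, single dose.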
* marks the source's active call; other numbers are inactive results. Rule as the data show it, unless noted: active = inhibition above about 30%; inactive = the rest.

Screening Cn1cccc1Cc1nnc(SCC(=O)Nc2ccc(Cl)cc2)n1-c1ccc(F)cc1 returned PostGolgi ctrl 18.8, PostGolgi yeast 5.1, Ecoli WT expand -8.0, Calb biofilm kill 8.0 and Ecoli tolC 70.8*.
`O=C(c1noc2c1CCc1ccccc1-2)N1CCCc2ccccc21` gave PostGolgi ctrl 22.7, PostGolgi yeast 8.0, PTK2B oligo ant -1.52, Ecoli WT expand -10.0, Calb biofilm kill -6.1 and Ecoli tolC 98.7*.
`CCOc1ccc(CCNC(=O)c2cc3sccc3n2C)cc1OCC` gave PostGolgi ctrl -1.5, PostGolgi yeast 16.3, PTK2B oligo ant 0.71, Ecoli WT expand -5.0 and Ecoli tolC 14.4.
Cc1cc(C)c(S(=O)(=O)c2ccccc2)c(OC(=O)c2c(Cl)cccc2Cl)n1 was read as PostGolgi ctrl 24.1, PostGolgi yeast 48.8*, PTK2B oligo ant -1.78, Ecoli WT expand -7.0 and Calb biofilm kill 13.5.
CC1CCCCN1C(=O)c1cc(-c2ccc(Cl)c(Cl)c2)on1 (stereo not drawn) was read as PostGolgi ctrl 18.0, PostGolgi yeast -3.6, PTK2B oligo ant -0.47, Ecoli WT expand -5.0, Calb biofilm kill 6.5 and Ecoli tolC 56.9.
For Cc1ccc(N(C(=O)CCC(=O)Nc2cc(C)on2)C(C(=O)NC2CCCC2)c2cccs2)cc1 (stereo not drawn) the results were PostGolgi ctrl 35.6*, PostGolgi yeast 0.3, PTK2B oligo ant -1.24, Ecoli WT expand -2.0 and Calb biofilm kill 3.3.
O=C(c1ccco1)N1CCN(c2ncnc3c2[nH]c2ccccc23)CC1 was read as PostGolgi ctrl 2.8, PostGolgi yeast 43.4*, Ecoli WT expand 1.0, Calb biofilm kill -1.3 and Ecoli tolC 5.9.
For CC1(C)CC(=O)C2=C(C1)OC(N)=C(C#N)C21C(=O)N2CCCc3cccc1c32 (stereo not drawn) the results were PostGolgi ctrl 33.9*, PostGolgi yeast -6.0, PTK2B oligo ant -0.16, Ecoli WT expand -2.0, Calb biofilm kill 2.3 and Ecoli tolC -5.3.
`CCc1ccccc1NS(=O)(=O)c1ccc2[nH]cc(C(=O)NCC3CCCO3)c(=O)c2c1` (stereo not drawn) gave PostGolgi ctrl 41.5*, PostGolgi yeast 0.6, PTK2B oligo ant -2.08, Ecoli WT expand 3.0, Calb biofilm kill 3.2 and Ecoli tolC 46.0.
Screening Clc1ccc(-c2nnnn2-c2ccc(Cl)c(Cl)c2)cc1Cl returned PostGolgi ctrl 13.6, PostGolgi yeast 18.1, PTK2B oligo ant -0.46, Ecoli WT expand -8.0 and Calb biofilm kill 4.6.
Screening COC(=O)c1ccc(NC(=O)Cn2nc(SC)n(N)c2=S)cc1 returned PostGolgi ctrl 1.8, PostGolgi yeast -1.6, PTK2B oligo ant 0.35, Ecoli WT expand -3.0, Calb biofilm kill 26.7* and Ecoli tolC -3.4.
`O=S(=O)(c1ccc(NCCc2c[nH]c3ccccc23)nc1)N1CCOCC1` gave PostGolgi ctrl 12.8, PostGolgi yeast 2.8, PTK2B oligo ant -0.8, Ecoli WT expand 6.0, Calb biofilm kill -4.8 and Ecoli tolC 9.6.
Screening O=c1c2[nH]c3ccc(F)cc3c2ncn1CCN1CCN(Cc2ccccc2)CC1 returned PostGolgi ctrl 6.8, PostGolgi yeast -0.2, Ecoli WT expand 0.0, Calb biofilm kill 7.3 and Ecoli tolC -8.3.
`c1ccc(Oc2cccc(NC3=NCCC3)c2)cc1` gave PostGolgi ctrl 1.4, PostGolgi yeast 0.2, PTK2B oligo ant 0.96, Ecoli WT expand 5.0 and Ecoli tolC 0.0.
`C=CCN(C(=O)c1cccc(S(=O)(=O)N2CCN(C)CC2)c1)c1nc(-c2ccccc2)cs1` gave PostGolgi ctrl 21.8, PostGolgi yeast 35.0*, PTK2B oligo ant 0.88 and Ecoli WT expand 1.0.
For Cc1nc2ccccc2c2oc(C(=O)NCC3COc4ccccc4O3)cc12 (stereo not drawn) the results were PostGolgi ctrl 41.7*, PostGolgi yeast 4.7, Ecoli WT expand -5.0, Calb biofilm kill 3.6 and Ecoli tolC 39.3.
Screening COc1ccccc1-c1nnc(SC/C(O)=C(\C#N)c2nc3ccccc3[nH]2)n1C1CCCCC1 returned Calb biofilm kill 0.0 and Ecoli tolC 71.4*.
`O=C(NC1CCCCCC1)c1ccc(CN2CCOCC2)cc1` gave PostGolgi ctrl 14.9, PostGolgi yeast 22.1, PTK2B oligo ant -0.27, Ecoli WT expand 3.0 and Calb biofilm kill 0.2.
`Cc1cc(C)c(C)c(S(=O)(=O)NCC(=O)Nc2sc3c(c2C(N)=O)CCCC3)c1C` gave PostGolgi ctrl 4.3, PostGolgi yeast 20.1, PTK2B oligo ant -0.39 and Ecoli WT expand -5.0.
`CCOC(=O)c1cnc2ccc(C)cc2c1Sc1ccccc1` gave PostGolgi ctrl 30.6*, PostGolgi yeast 2.7, PTK2B oligo ant -1.97 and Ecoli WT expand 9.0.
For CC1CCCN(c2nc3c(c(=O)[nH]c(=O)n3C)n2CCSc2nc3ccccc3o2)C1 (stereo not drawn) the results were PostGolgi ctrl -0.3, PostGolgi yeast 1.6, Ecoli WT expand -11.0, Calb biofilm kill 10.7 and Ecoli tolC 15.7.
Screening CCOC(=O)c1ccc(Nc2cc(C)nc(N3CCOCC3)n2)cc1 returned PostGolgi ctrl 6.5, PostGolgi yeast 2.9, PTK2B oligo ant -3.19*, Ecoli WT expand -2.0 and Ecoli tolC 39.6.
For CC(C)(C)C(=O)/C=C(N)/C=C/c1ccccc1 the results were PostGolgi ctrl 32.6*, PostGolgi yeast -2.5, PTK2B oligo ant 0.53, Ecoli WT expand 12.0, Calb biofilm kill -0.4 and Ecoli tolC 18.7.
Screening CN(CC(=O)Nc1ccccc1Br)Cc1nc2ccccc2c(=O)[nH]1 returned PostGolgi ctrl 22.0, PostGolgi yeast 7.8, PTK2B oligo ant 0.87 and Ecoli WT expand -2.0.
Screening O=S(=O)(Nc1ccc(N2CCOCC2)cc1)c1ccc2ccccc2c1 returned PostGolgi ctrl 47.9*, PostGolgi yeast 4.1, Ecoli WT expand -14.0 and Calb biofilm kill 0.2.
`CCc1nn(-c2ccccc2)c(N)c1-c1ccc(OC)c(OC)c1` gave PostGolgi ctrl 10.9, PostGolgi yeast -5.3, PTK2B oligo ant -0.38, Ecoli WT expand -1.0 and Calb biofilm kill 7.6.
`O=C(/C=C/c1ncc(C(F)(F)F)cc1Cl)OCc1ccccc1` gave PostGolgi ctrl 2.6, PostGolgi yeast 18.9, PTK2B oligo ant 1.02 and Ecoli WT expand -3.0.
`O=C(O)c1ccc(NC(=O)C2(c3ccccc3)CCOCC2)cc1` gave PostGolgi ctrl -0.5, PostGolgi yeast 3.2, PTK2B oligo ant 0.82, Ecoli WT expand -3.0, Calb biofilm kill 5.1 and Ecoli tolC -16.0.
`O=C(Nc1cccnc1)c1ccc2c(c1)C(=O)N(Cc1cccnc1)C2=O` gave PostGolgi ctrl 30.1*, PostGolgi yeast 28.0, PTK2B oligo ant -1.33, Ecoli WT expand 4.0, Calb biofilm kill 2.2 and Ecoli tolC -15.0.
COc1cc(/C=N/NC(=O)c2cnn3c(C)cc(-c4ccccc4)nc23)ccc1O was read as PostGolgi ctrl 34.1*, PostGolgi yeast -0.8, PTK2B oligo ant -1.43 and Ecoli WT expand -18.0.

Bioassay records from PubChem.
